Assay results as given in PMC6402190 (Clinical and Translational Science, 2017).
“Also recorded” adds a separate entry of the source. Like-named read-outs stand apart in the source and are kept apart here.

Key:
[1] = Local tolerability: Visual Infusion Phlebitis; format: in vivo, human (healthy women)
Outline: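 The investigator scored the infusion site on the Visual Infusion Phlebitis scale, from 0 (no signs) to 5 (advanced thrombophlebitis). Subjects were healthy women given a single i.v. infusion of test compound or placebo. Scoring was done on day 1 predose after catheter placement, at 0.5, 1, 2, 3, 4, 6, 8, 12, 24, 48 and 72 h postdose, and at the post-trial exam.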

[2] = Local tolerability: ultrasound of the arm veins; format: in vivo, human (healthy women)
Outline: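 Arm veins were examined by ultrasound in healthy women. In the multiple-dose phase of part B, subjects had once-daily 30-min i.v. infusions of 240 mg test compound or placebo on days 8–14. Scans were done at readmission on day 7 and predose on days 9–14. After the day-14 dose they were repeated at 24, 48 and 72 h and at the final exam.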

[3] = format: in vivo, human (healthy women)
[4] = Safety: treatment emergent adverse events, laboratory, vital signs, ECG; format: in vivo, human (healthy women); details: for Dose-dependent AEs or clinically significant findings in safety laboratory values, vital signs, ECG parameters: any of the dose groups
Outline: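 Subjects were healthy women, aged 18–45 years, with BMI 18.0–28.0 kg/m². Part A gave single escalating i.v. doses (6 active, 2 placebo per cohort). Part B gave 240 mg i.v. on day 1 and once daily on days 8–14 (8 active, 4 placebo). AEs were categorized by nature, frequency, duration, severity, investigator-assessed causality and dose-dependence. Clinical laboratory, blood pressure, heart rate and 12-lead/Holter ECG were also recorded. Summaries are descriptive.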

[5] = Local tolerability: VAS assessment of pain at infusion site; format: in vivo, human (healthy women)
Outline: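 Healthy women, aged 18–45 years, received single i.v. doses of HPβCD-formulated test compound (60-min infusion in 0.9% saline) or placebo. Pain was self-rated on a 100-mm line (0 = no pain, 100 = unbearable). Read-outs were maximum increase from baseline and area under the VAS-time curve.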

[6] = part A, single 120 mg i.v., 30-min infusion, N=6, mean ± SD
[7] = part A, single 240 mg i.v., 30-min infusion, N=6, mean ± SD
[8] = part A, single 480 mg i.v., 60-min infusion, N=6, mean ± SD
[9] = part A, single 720 mg i.v., 60-min infusion, N=6, mean ± SD
[10] = part A, single 960 mg i.v., 60-min infusion, N=6, mean ± SD
[11] = part B, single 240 mg i.v. day 1, 30-min infusion, N=8, mean ± SD
[12] = part A, letermovir total (N=30)
[13] = part B, multiple-dose letermovir
[14] = part A, single dose 120 mg (N=6)
[15] = part A, single dose 120 mg (N=6), listed as letermovir
[16] = part A, single dose 240 mg (N=6)
[17] = part A, single dose 480 mg (N=6)
[18] = part A, single dose 720 mg (N=6)
[19] = part A, single dose 960 mg (N=6)
[20] = part A, single dose, letermovir total (N=30)
[21] = part B, multiple dose 240 mg (No. 5)
[22] = part B, multiple dose 240 mg (No. 6)
[23] = part B, single dose 240 mg (N=8)

## COc1cccc(N2CCN(C3=Nc4c(F)cccc4[C@H](CC(=O)O)N3c3cc(C(F)(F)F)ccc3OC)CC2)c1 [Letermovir]
[1]; part A, one subject of 120 mg group, 4 h postinfusion, scale 0–5
  VIP score: 2
[1]; part A, one subject treated with 240 mg, 24 h postinfusion, scale 0–5
  VIP score: 1
[1]; part A, same subject of 120 mg group, 72 h postinfusion, scale 0–5
  VIP score: 1
[1]; part B, one letermovir-treated subject, predose day 14 until 72 h postdose
  VIP score: 1
[1]; part B, throughout the study, all participants except one
  VIP score: 0
[2]; part A, one subject in letermovir-treated group, at follow-up
  Ultrasound finding in infusion site arm: NCS abnormal finding
[2]; part B
  Ultrasound finding in infusion site arm: no abnormal findings
[3]; female, human, plasma, intravenous, 240 mg, AUC0–∞ after a single dose, part B, 240 mg single dose
  AUC(0-inf): 27500 ng·h/mL
[3]; female, human, plasma, intravenous, 240 mg, AUCτ,ss, part B, 240 mg q.d., steady state
  AUC: 33600 ng·h/mL
[3]; female, human, plasma, iv, 120 mg
  Tmax: 0.5 h
[3]; female, human, plasma, iv, 240 mg
  Tmax: 0.5 h
[3]; female, human, plasma, iv, 480 mg
  Tmax: 1 h
[3]; female, human, plasma, iv, 720 mg
  Tmax: 1 h
[3]; female, human, plasma, iv, 960 mg
  Tmax: 1 h
[3]; [6]
  AUC0–last/D: 0.11 ± 0.03 µg·h/mL/mg
  AUC0–∞/D: 0.11 ± 0.03 µg·h/mL/mg
  Cmax/D: 0.06 ± 0.01 µg/mL/mg
[3]; [7]
  AUC0–last/D: 0.14 ± 0.04 µg·h/mL/mg
  AUC0–∞/D: 0.14 ± 0.04 µg·h/mL/mg
  Cmax/D: 0.07 ± 0.01 µg/mL/mg
[3]; [8]
  AUC0–last/D: 0.22 ± 0.04 µg·h/mL/mg
  AUC0–∞/D: 0.22 ± 0.04 µg·h/mL/mg
  Cmax/D: 0.06 ± 0.01 µg/mL/mg
[3]; [9]
  AUC0–last/D: 0.23 ± 0.03 µg·h/mL/mg
  AUC0–∞/D: 0.23 ± 0.03 µg·h/mL/mg
  Cmax/D: 0.05 ± 0.00 µg/mL/mg
[3]; [10]
  AUC0–last/D: 0.26 ± 0.06 µg·h/mL/mg
  AUC0–∞/D: 0.26 ± 0.06 µg·h/mL/mg
  Cmax/D: 0.06 ± 0.01 µg/mL/mg
[3]; part B, 240 mg q.d. i.v. day 14, 30-min infusion, N=5, median (minimum-maximum)
  Tmax: 0.50 (0.50–0.50) h
[3]; part B, 240 mg q.d. i.v. day 14, N=5, mean ± SD
  C0h (pre-dose analyte concentration): 193.2 ± 86.23 ng/mL
[3]; [11]
  AUC0–last/D: 0.12 ± 0.02 µg·h/mL/mg
  AUC0–∞/D: 0.13 ± 0.02 µg·h/mL/mg
  Cmax/D: 0.06 ± 0.01 µg/mL/mg
[3]; part B, single 240 mg i.v. day 1, 30-min infusion, N=8, median (minimum-maximum)
  Tmax: 0.50 (0.50–0.50) h
[3]; single i.v. doses 120–960 mg
  Dose proportionality of Cmax: dose‐proportional increase; also recorded: approximately proportionally to the dose
  Dose proportionality of total exposure AUC0–∞ (AUC0–last): slightly more‐than‐dose‐proportional increase; also recorded: more than dose proportional
  Increase in exposure on dose-doubling: threefold
[4]
  Dose-dependent AEs or clinically significant findings in safety laboratory values, vital signs, ECG parameters: No clinically significant findings
[4]; listed as letermovir
  Dose-dependent AEs or clinically significant findings in safety laboratory values, vital signs, ECG parameters: No dose‐dependent AEs or clinically significant findings
[4]; part A
  Subjects with mild or moderate TEAEs: 17 subjects
[4]; [12]
  TEAE Vessel puncture site hematoma: 2 No. of subjects
  TEAE Vessel puncture site pain: 4 No. of subjects
  TEAE Vessel puncture site reaction: 2 No. of subjects
[4]; part A, single-dose letermovir
  Treatment-related AE headache: 2 subjects
  Treatment-related AE nausea: 2 subjects
  Treatment-related AE vomiting: 2 subjects
[4]; part A, single-dose letermovir (18/30)
  Subjects reporting TEAEs: 60%
[4]; part A, single-dose letermovir (eight subjects)
  Subjects reporting AEs possibly or probably related to treatment: 26.7%
[4]; part B
  Subjects with mild or moderate TEAEs: 6 subjects
[4]; part B, letermovir (6/8)
  Subjects reporting TEAEs: 75%
[4]; [13]
  Subjects with treatment-related AEs: five
  Treatment-related AE dizziness: 2 subjects
  Treatment-related AE headache: 2 subjects
[4]; single doses up to 960 mg and multiple once-daily 240 mg i.v.
  General tolerability: generally safe and well tolerated
[4]; throughout the study
  Discontinuations due to AEs: no discontinuations due to AEs
[5]; [14]
  AUC (increase from baseline) of VAS-time curve, Mean (SD): 2.74 (6.55) h*mm VAS
  AUC (increase from baseline) of VAS-time curve, Median: 0.00 h*mm VAS
  AUC (increase from baseline) of VAS-time curve, Range: 0.00–16.10 h*mm VAS
  VAS maximum increase from baseline, Mean (SD): 1.17 (2.40) mm VAS
  VAS maximum increase from baseline, Median: 0.00 mm VAS
  VAS maximum increase from baseline, Range: 0.00–6.00 mm VAS
[5]; [15]
  AUC (increase from baseline) of VAS-time curve, Mean (SD): 2.74 h*mm VAS
  VAS maximum increase from baseline, Mean (SD): 1.17 mm VAS
[5]; [16]
  AUC (increase from baseline) of VAS-time curve, Mean (SD): 0.83 (0.61) h*mm VAS
  AUC (increase from baseline) of VAS-time curve, Median: 0.83 h*mm VAS
  AUC (increase from baseline) of VAS-time curve, Range: 0.00–1.67 h*mm VAS
  VAS maximum increase from baseline, Mean (SD): 1.17 (0.75) mm VAS
  VAS maximum increase from baseline, Median: 1.00 mm VAS
  VAS maximum increase from baseline, Range: 0.00–2.00 mm VAS
[5]; [17]
  AUC (increase from baseline) of VAS-time curve, Mean (SD): 0.24 (0.42) h*mm VAS
  AUC (increase from baseline) of VAS-time curve, Median: 0.00 h*mm VAS
  AUC (increase from baseline) of VAS-time curve, Range: 0.00–1.02 h*mm VAS
  VAS maximum increase from baseline, Mean (SD): 0.5 (0.84) mm VAS
  VAS maximum increase from baseline, Median: 0.00 mm VAS
  VAS maximum increase from baseline, Range: 0.00–2.00 mm VAS
[5]; [18]
  AUC (increase from baseline) of VAS-time curve, Mean (SD): 0.39 (0.95) h*mm VAS
  AUC (increase from baseline) of VAS-time curve, Median: 0.00 h*mm VAS
  AUC (increase from baseline) of VAS-time curve, Range: 0.00–2.33 h*mm VAS
  VAS maximum increase from baseline, Mean (SD): 0.17 (0.41) mm VAS
  VAS maximum increase from baseline, Median: 0.00 mm VAS
  VAS maximum increase from baseline, Range: 0.00–1.00 mm VAS
[5]; part A, single dose 720 mg (N=6), listed as letermovir
  VAS maximum increase from baseline, Mean (SD): 0.17 mm VAS
[5]; [19]
  AUC (increase from baseline) of VAS-time curve, Mean (SD): 0.26 (0.64) h*mm VAS
  AUC (increase from baseline) of VAS-time curve, Median: 0.00 h*mm VAS
  AUC (increase from baseline) of VAS-time curve, Range: 0.00–1.57 h*mm VAS
  VAS maximum increase from baseline, Mean (SD): 0.67 (1.63) mm VAS
  VAS maximum increase from baseline, Median: 0.00 mm VAS
  VAS maximum increase from baseline, Range: 0.00–4.00 mm VAS
[5]; [20]
  AUC (increase from baseline) of VAS-time curve, Mean (SD): 0.89 (2.94) h*mm VAS
  AUC (increase from baseline) of VAS-time curve, Median: 0.00 h*mm VAS
  AUC (increase from baseline) of VAS-time curve, Range: 0.00–16.10 h*mm VAS
  VAS maximum increase from baseline, Mean (SD): 0.73 (1.36) mm VAS
  VAS maximum increase from baseline, Median: 0.00 mm VAS
  VAS maximum increase from baseline, Range: 0.00–6.00 mm VAS
[5]; part A, single dose, letermovir total (N=30), listed as letermovir
  VAS maximum increase from baseline, Mean (SD): 0.73 mm VAS
[5]; [21]
  AUC (increase from baseline) of VAS-time curve, Mean (SD): 24.58 (30.23) h*mm VAS
  AUC (increase from baseline) of VAS-time curve, Median: 23.95 h*mm VAS
  AUC (increase from baseline) of VAS-time curve, Range: 0.00–74.33 h*mm VAS
[5]; [22]
  VAS maximum increase from baseline, Mean (SD): 0.83 (0.41) mm VAS
  VAS maximum increase from baseline, Median: 1.00 mm VAS
  VAS maximum increase from baseline, Range: 0.00–1.00 mm VAS
[5]; part B, multiple dose 240 mg (No. 6), listed as letermovir
  VAS maximum increase from baseline, Mean (SD): 0.83 mm VAS
[5]; [23]
  AUC (increase from baseline) of VAS-time curve, Mean (SD): 0.00 h*mm VAS
  AUC (increase from baseline) of VAS-time curve, Median: 0.00 h*mm VAS
  AUC (increase from baseline) of VAS-time curve, Range: 0.00 h*mm VAS
  VAS maximum increase from baseline, Mean (SD): 0.00 mm VAS
  VAS maximum increase from baseline, Median: 0.00 mm VAS
  VAS maximum increase from baseline, Range: 0.00 mm VAS
